Data: PubChem BioAssay AID463144 (The Scripps Research Institute Molecular Screening Center, 2010)

Tested on: HEK293T G6PC promoter luciferase with RORa, 20 h
Assay: G6PC promoter luciferase repression by compounds – cell-based, luminescence, single concentration, counter-screen for RORA inverse agonist project, late-stage follow-up (AID 463144)
Conditions: at 10 µM; active compounds read low
Outline: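 Assay system: HEK293T cells expressing full-length RORa, SRC-2 coactivator, G6PC-promoter luciferase / Compound dosing: one dose, 10 µM nominal / Timing: 20 h compound treatment / Detection: reporter luminescence / Read-out basis: average fold change versus vehicle wells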

## O=S(=O)(Nc1ccc(C(O)(C(F)(F)F)C(F)(F)F)cc1)c1cccs1
  fold change: 0.64
